Reference: paper PMC3398245 (Analytical Biochemistry, 2012)

Legend:
[1] = target: T1, GST-RIP1 kinase domain (Homo sapiens, UniProt Q13546); test: FP competition assay with fluorescein-Nec-1; assay type: binding; settings: competition with 50 nM 20, 2.6 µM GST-RIP1, 3% DMSO
T1 sequence (Q13546 8-327): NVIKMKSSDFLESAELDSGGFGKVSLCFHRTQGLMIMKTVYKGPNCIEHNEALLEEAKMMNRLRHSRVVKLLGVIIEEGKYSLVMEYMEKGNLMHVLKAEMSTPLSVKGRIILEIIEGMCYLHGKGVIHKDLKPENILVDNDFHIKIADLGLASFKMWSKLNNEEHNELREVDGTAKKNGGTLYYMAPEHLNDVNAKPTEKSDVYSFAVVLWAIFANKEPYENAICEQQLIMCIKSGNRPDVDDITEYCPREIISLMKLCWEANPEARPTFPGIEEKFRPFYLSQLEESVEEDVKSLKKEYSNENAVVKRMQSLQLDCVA

[2] = target: T1, GST-RIP1 kinase domain; test: FP competition assay with fluorescein-Nec-3; assay type: binding; settings: competition with 50 nM 26, 3.4 µM GST-RIP1, 3% DMSO
Procedure, shortened: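 Human RIP1 kinase domain (aa 8–327) as a GST fusion, expressed in baculovirus-infected Sf9 cells and purified by glutathione affinity and gel filtration. Tracer (50 nM) preincubated 5 min with 3.4 µM protein. Test compound titrated 0–100 µM at 3% final DMSO, then 10 min incubation. FP read at ex 485/em 535 nm in mP. IC50 from nonlinear variable-slope fit.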

Row | IC50 [1] | IC50 [2] | Structure (SMILES)
1 | 10.7 ± 1.8 µM | 3.9 ± 0.7 µM | COc1ccc2c(c1)C1=NN(C(C)=O)C(c3ccc(F)cc3)C1CC2 (stereo not shown) [Compound 7]
2 | 9.9 ± 0.6 µM | 7 ± 0.7 µM | CN1C(=O)C(Cc2c[nH]c3ccccc23)NC1=S (stereo not shown) [Compound 1]
